Laboratory results published in ChEMBL document CHEMBL4425094, “Novel Benzo[a]quinolizidine Analogs Induce Cancer Cell Death through Paraptosis and Apoptosis” (J Med Chem, 2016).
Active and inactive are the calls of the source. No cut-off for these calls is given here.

What was measured:
MDA-MB-231 = experiment: Cytotoxicity against human MDA-MB-231 cells assessed as cell growth inhibition after 24 hrs by MTT assay; assay type: functional, cell-based; conditions: MDA-MB-231, 24 h
In short: (§1)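 Cells seeded 24 h in RPMI 1640 + 10% FBS. RWPE-1 was kept in K-SFM with bovine pituitary extract and EGF. Cells then exposed to compounds for 24 h at 37 °C, 5% CO2, with DMSO vehicle and docetaxel as positive control. MTT added for 4 h, absorbance read at 570 nm. Triplicate runs, IC50 reported as mean of three experiments.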

HeLa = experiment: Cytotoxicity against human HeLa cells assessed as cell growth inhibition after 24 hrs by MTT assay; assay type: functional, cell-based; in short: as §1
K562 = experiment: Cytotoxicity against human K562 cells assessed as cell growth inhibition after 24 hrs by MTT assay; assay type: functional, cell-based; conditions: K562, 24 h; in short: as §1
PC-3 [1] = experiment: Cytotoxicity against human PC3 cells assessed as cell growth inhibition after 24 hrs by MTT assay; assay type: functional, cell-based; conditions: PC-3, 24 h; in short: as §1
DU-145 = experiment: Cytotoxicity against human DU145 cells assessed as cell growth inhibition after 24 hrs by MTT assay; assay type: functional, cell-based; conditions: DU-145, 24 h; in short: as §1
MCF7 = experiment: Cytotoxicity against human MCF7 cells assessed as cell growth inhibition after 24 hrs by MTT assay; assay type: functional, cell-based; conditions: MCF7, 24 h; in short: as §1
PC-3 [2] = experiment: Induction of morphological changes in human PC3 cells assessed as formation of massive cytoplasmic vacuoles at 1 uM after 12 hrs by confocal microscopic analysis; assay type: functional, cell-based
RWPE-1 = experiment: Cytotoxicity against human RWPE1 cells assessed as cell growth inhibition after 24 hrs by MTT assay; assay type: cell-based; conditions: RWPE-1, 24 h; in short: as §1

Compound | IC50 (MDA-MB-231) [µM] | IC50 (HeLa) [µM] | IC50 (K562) [µM] | IC50 (PC-3 [1]) [µM] | IC50 (DU-145) [µM] | IC50 (MCF7) [µM] | Activity (PC-3 [2]) | IC50 (RWPE-1) [µM]
C[C@@H]1C[C@@H](O)C[C@H]2c3cc(OCc4ccc(Br)cc4)c(OCc4ccc(Br)cc4)cc3CCN12 | 0.88 | 1.16 | 1.22 | 1.24 | 2.58 | 1.29 | Active | –
O=[N+]([O-])c1ccc([C@@H]2C[C@H](O)C[C@H]3c4cc(OCc5ccccc5)c(OCc5ccccc5)cc4CCN23)cc1 | > 20 | > 20 | > 20 | > 20 | > 20 | > 20 | – | > 20
O=C1C[C@@H](c2ccccc2)N2CCc3ccccc3[C@@H]2C1 (relative stereo) | > 20 | > 20 | > 20 | > 20 | > 20 | > 20 | – | > 20
C[C@]1(O)C[C@@H](c2ccccc2)N2CCc3cc(OCc4ccccc4)c(OCc4ccccc4)cc3[C@@H]2C1 | > 20 | > 20 | > 20 | > 20 | > 20 | > 20 | – | > 20
O[C@@H]1C[C@@H](c2ccccc2)N2CCc3ccccc3[C@@H]2C1 | > 20 | > 20 | > 20 | > 20 | > 20 | > 20 | – | > 20
O[C@H]1C[C@@H](c2ccccc2)N2CCc3ccc(OCc4ccccc4)cc3[C@@H]2C1 | > 20 | > 20 | > 20 | > 20 | > 20 | > 20 | – | > 20
COc1cc([C@@H]2C[C@H](O)C[C@H]3c4cc(OCc5ccccc5)c(OCc5ccccc5)cc4CCN23)cc(OC)c1OC | > 20 | > 20 | > 20 | > 20 | > 20 | > 20 | – | > 20
C[C@@H]1C[C@@H](O)C[C@H]2c3cc(OCc4ccccc4)c(OCc4ccccc4)cc3CCN12 | 1.15 | 2.66 | 1.52 | 2.81 | 2.18 | 2.2 | – | 1.84
O[C@H]1C[C@@H](c2ccccc2)N2CCc3cc4c(cc3[C@@H]2C1)OCO4 | > 20 | > 20 | > 20 | > 20 | > 20 | > 20 | – | > 20
C[C@@H]1CC(=O)C[C@H]2c3cc(OCc4ccc(Br)cc4)c(OCc4ccc(Br)cc4)cc3CCN12 (relative stereo) | > 20 | > 20 | > 20 | > 20 | > 20 | > 20 | – | > 20
COc1ccc([C@@H]2CC(=O)C[C@H]3c4cc(OCc5ccccc5)c(OCc5ccccc5)cc4CCN23)cc1OC (relative stereo) | > 20 | > 20 | > 20 | > 20 | > 20 | > 20 | – | > 20
COc1ccc([C@@H]2CC(=O)C[C@H]3c4cc(OCc5ccccc5)c(OCc5ccccc5)cc4CCN23)cc1 (relative stereo) | > 20 | > 20 | > 20 | > 20 | > 20 | > 20 | – | > 20
COc1ccc([C@@H]2C[C@H](O)C[C@H]3c4cc(OCc5ccccc5)c(OCc5ccccc5)cc4CCN23)cc1OC | > 20 | > 20 | > 20 | > 20 | > 20 | > 20 | – | > 20
Cc1cc(C)cc(COc2cc3c(cc2OCc2cc(C)cc(C)c2)[C@@H]2CC(=O)C[C@@H](C)N2CC3)c1 (relative stereo) | > 20 | > 20 | > 20 | > 20 | > 20 | > 20 | – | > 20
O=C1C[C@@H](c2ccc(-c3ccccc3)cc2)N2CCc3cc(OCc4ccccc4)c(OCc4ccccc4)cc3[C@@H]2C1 (relative stereo) | > 20 | > 20 | > 20 | > 20 | > 20 | > 20 | – | > 20
O=[N+]([O-])c1ccc([C@@H]2C[C@@H](O)C[C@H]3c4cc(OCc5ccccc5)c(OCc5ccccc5)cc4CCN23)cc1 | > 20 | > 20 | > 20 | > 20 | > 20 | > 20 | – | > 20
